Screens (PubChem)
The list is not random: actives were taken first. Their share in the collection is about 3.2%.
DAGLB inhibitor = blocks human DAGLB lipase activity; Q8NCG7; HEK293T DAGLB membrane lysate, EnzChek fluorogenic substrate; inhibition, % at 5.17 µM; 0.059% of 340,000 active; in the data active means inhibition above about 34%;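 further: 0% = enzyme with vehicle and 100% = wells lacking enzyme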
LEDGF integ inh = blocks HIV-1 LEDGF/p75-dependent DNA integration. TR-FRET IN-LEDGF/p75 DNA integration, Eu/Cy5. inhibition, % at 3.7 µM. 0.64% of 370,000 active;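 active means inhibition above the screen-wide mean plus 3 SD, cut at about 13% in these data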;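 further: signal is the Cy5 over europium emission ratio at 671 and 618 nm; 0% = plate median of compound wells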
HTRA1 inh = blocks human HTRA1 serine peptidase; Q92743; recombinant HTRA1, FP-rhodamine activity-based probe, fluorescence polarization; inhibition, % at 5.96 µM; 0.5% of 340,000 active; in the data active means inhibition above about 36%;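 further: 0% = enzyme with DMSO and 100% = wells lacking enzyme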
PRMT1 FP inh = inhibitors of human PRMT1; Q99873; recombinant PRMT1, activity-based probe fluorescence polarization; inhibition, % at 2.79 µM; 1.3% of 370,000 active;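 active means inhibition above about 21% made by adding two undisclosed values, limit read from the data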
Target sequence (Q99873 whole entry, looked up): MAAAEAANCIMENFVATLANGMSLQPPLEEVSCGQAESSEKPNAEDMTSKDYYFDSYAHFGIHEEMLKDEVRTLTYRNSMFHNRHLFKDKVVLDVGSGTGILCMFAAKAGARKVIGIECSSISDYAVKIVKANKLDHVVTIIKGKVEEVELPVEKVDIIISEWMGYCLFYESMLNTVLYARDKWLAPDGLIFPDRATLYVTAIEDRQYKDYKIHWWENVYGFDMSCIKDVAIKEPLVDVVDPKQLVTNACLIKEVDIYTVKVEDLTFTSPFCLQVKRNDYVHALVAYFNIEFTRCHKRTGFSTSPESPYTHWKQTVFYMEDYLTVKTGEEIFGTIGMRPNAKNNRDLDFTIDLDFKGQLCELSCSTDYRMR
mABHD4 FP = ABHD4 (mouse) inhibition, primary FP screen | Q8VD66 | purified mABHD4, FP-Rh probe fluorescence polarization | inhibition, % at 8.92 µM | 0.54% of 370,000 active | AID 720543;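 active means inhibition exceeding the mean over every tested compound plus 3 SD, cut at about 30% in these data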;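 further: 0% = plate median of compound wells and 100% = S159A mutant with DMSO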
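system = mouse ABHD4 enzyme, wild type | medium = HEPES pH 7.0, NaCl, Pluronic buffer | also added = FP-Rh probe | incubation = Enzyme–compound pre-incubation 45 min, then probe 60 min, both 25 °C | technique = fluorescence polarization, excitation 525 nm, emission 598 nm, BODIPY TMR filters | controls = S159A mutant high control, sample median low control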
rCAG binder = r(CAG) repeat RNA binding; TO-PRO-1 dye displacement fluorescence; AID 651821; 1.3% of 370,000 active; inhibition, % at 3 µM;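 active means inhibition above the plate cutoff, the mean of all test compounds on that plate plus 3 SD, cut at about 35% in these data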;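 further: 0% = DMSO alone and 100% = 100 µM mitoxantrone as full dye displacement; higher means more dye released from RNA so lower well fluorescence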
HTRA1 inh conf = HTRA1 (human) inhibition, confirmation; recombinant HTRA1, FP-rhodamine activity-based probe, fluorescence polarization; shares compounds with HTRA1 inh; AID 540248; 66% of 1,600 active; inhibition, % at 5.96 µM;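 active means mean inhibition over three repeats above a set limit taken from the earlier primary screen, cut at about 37% in these data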;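 further: 0% = HTRA1 with DMSO and 100% = wells lacking HTRA1; inhibitors block probe binding so polarization drops and inhibition rises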
Starred values were filed as active, the others as inactive.

`FC(F)(F)c1cnc(NNC(=S)Nc2ccccc2Cl)c(Cl)c1` gave DAGLB inhibitor 0, LEDGF integ inh 4, HTRA1 inh 43*, PRMT1 FP inh -2, mABHD4 FP 17, rCAG binder 3 and HTRA1 inh conf 33.
Screening CCN(C(=O)COC(=O)CNC(=O)c1cccs1)c1c(N)n(Cc2ccccc2)c(=O)[nH]c1=O returned DAGLB inhibitor -3, LEDGF integ inh 1, HTRA1 inh -6, PRMT1 FP inh 2, mABHD4 FP -1 and rCAG binder 0.
`Cc1ccsc1C=Nc1ccc(O)cc1` gave DAGLB inhibitor 7, HTRA1 inh 51* and HTRA1 inh conf 15.
`Clc1ccc2nc(-c3ccccn3)c(Nc3ccc4c(c3)OCO4)n2c1` gave DAGLB inhibitor 2, LEDGF integ inh -2, HTRA1 inh 58*, PRMT1 FP inh -2, mABHD4 FP 6, rCAG binder 2 and HTRA1 inh conf 60*.
For COc1cc(/C=C/C(=O)NCC(=O)N2CCC(N(C)CCN3CCOCC3)CC2)ccc1OC(C)C the results were DAGLB inhibitor 0, LEDGF integ inh -4, HTRA1 inh 37*, PRMT1 FP inh -1, mABHD4 FP 3, rCAG binder -8 and HTRA1 inh conf -1.
Screening CCCCn1c(SCC(=O)c2ccccc2)nc2ccsc2c1=O returned DAGLB inhibitor -7, LEDGF integ inh 2, HTRA1 inh -8, PRMT1 FP inh -4, mABHD4 FP -5 and rCAG binder -1.
For Cc1ccc(C(=O)Nc2nc3ccccc3n2CCN2CCCC2)cc1 the results were DAGLB inhibitor 0, LEDGF integ inh 7, HTRA1 inh 11, PRMT1 FP inh 0, mABHD4 FP -1 and rCAG binder 2.
Screening Cc1ccc(C)c(S(=O)(=O)NCc2ccc(C(=O)N3CCOCC3)cc2)c1 returned DAGLB inhibitor -3, LEDGF integ inh 5, HTRA1 inh 0, PRMT1 FP inh -2, mABHD4 FP 0 and rCAG binder -4.
For CN(C)/C=C/C(=O)c1ccc(S(=O)(=O)c2ccccc2)cc1 the results were DAGLB inhibitor 3, LEDGF integ inh 4, HTRA1 inh -26, PRMT1 FP inh 0, mABHD4 FP -6 and rCAG binder 19.
CCCC(CCC)=NNC(=O)c1ccccc1F was read as DAGLB inhibitor 1, LEDGF integ inh -3, HTRA1 inh 3, PRMT1 FP inh -1, mABHD4 FP 1 and rCAG binder 2.
CCC(=O)NC(c1ccc(C)cc1)c1cc([N+](=O)[O-])c2cccnc2c1O (stereo unspecified) was read as DAGLB inhibitor 25, LEDGF integ inh 2, HTRA1 inh 38*, PRMT1 FP inh 0, mABHD4 FP 9, rCAG binder 9 and HTRA1 inh conf 71*.
`S=C(Nc1ccc(Nc2ccccc2)cc1)Nc1ccccn1` gave DAGLB inhibitor 8, LEDGF integ inh 7, HTRA1 inh 38*, PRMT1 FP inh 23*, mABHD4 FP 6, rCAG binder 6 and HTRA1 inh conf 40*.
Screening COc1cc(/C=N/n2c(-c3ccc4c(c3)NC(=O)CO4)csc2=Nc2cccc(C)c2)ccc1O returned DAGLB inhibitor 2, LEDGF integ inh 6, HTRA1 inh 44*, PRMT1 FP inh 3, mABHD4 FP 21, rCAG binder 16 and HTRA1 inh conf 82*.
`O=S(=O)(N/N=C\C=C\c1ccccc1)c1ccccc1` gave DAGLB inhibitor 1, LEDGF integ inh 1, HTRA1 inh -2, PRMT1 FP inh -1, mABHD4 FP 3 and rCAG binder 2.
For CN1CCN(C(c2ccc(Cl)cc2)c2cc(Cl)c3cccnc3c2O)CC1 (stereo unspecified) the results were DAGLB inhibitor -5, LEDGF integ inh -2, HTRA1 inh 43*, PRMT1 FP inh -3, mABHD4 FP -1, rCAG binder 7 and HTRA1 inh conf 87*.
`CNC(=S)NNC(=O)c1sccc1OCc1ccc(Cl)cc1Cl` gave DAGLB inhibitor -1, LEDGF integ inh 0, HTRA1 inh 2, PRMT1 FP inh 0, mABHD4 FP 0 and rCAG binder -1.
